Screens from PubChem.
NF-kB expr up: raises NF-kB expression in human neuronal cells; NF-kB reporter expression; stronger effect = higher value; 190,000 compounds, 1.6% hits; fold change at 12.5 µM; in the data active means fold change above about 3.3
STAT1 activator: increases IFN-gamma driven STAT1 reporter signal; NIH 3T3 STAT1-luciferase reporter, luminescence; 100% = IFN-gamma alone, no compound; activation (% of control), % at 5.5 µM; 200,000 compounds, 2.6% hits;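 active means activation above the screen-wide mean activation plus 3 SD, cut at about 130% in these data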
STAT3 blocker: reduces IL-6 driven STAT3 reporter signal; 190,000 compounds, 0.89% hits; AID 862; inhibition, % at 5.5 µM; U3A cells, IL-6 STAT3-luciferase reporter, luminescence; host cell line lacks STAT1;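 active means inhibition above the mean inhibition across all screened compounds plus 3 SD, cut at about 44% in these data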
STAT1 inh: STAT1 signaling inhibition | inhibition, % at 5.5 µM | 200,000 compounds, 0.35% hits | NIH 3T3 STAT1-luciferase reporter, IFN-gamma, luminescence;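 active means inhibition above a set limit, the mean inhibition across all tested compounds plus 3 SD, cut at about 34% in these data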
APP 5'UTR act: activates APP 5'UTR luciferase reporter; SH-SY5Y APP 5'UTR luciferase reporter, luminescence; zero percent = DMSO vehicle wells; activation, % at 2 µM; 190,000 compounds, 1% hits;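 active means activation above a set limit, based on mean plus 3 SD of controls, cut at about 140% in these data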
STAT3 act: increases IL-6 driven STAT3 reporter signal | U3A cells, IL-6 STAT3-luciferase reporter, luminescence; 100% = signal with IL-6 EC80 alone | activation (% of control), % at 5.6 µM | 190,000 compounds, 0.91% hits;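 active means activation above the screen-wide mean of compound activation plus 3 SD, cut at about 130% in these data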
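Test system: STAT3-luciferase reporter U3A cells; Detection: reporter luminescence signal; Times: 1 h compound pre-exposure, 6 h IL-6 stimulation, 37 °C; Benchmarks: IL-6-only high control; Also added: IL-6 stimulus at 33 ng/mL final.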
Hits are given with their value; n = inactive; x = no result shown. Shown are actives, neighbours in structure and some others; about 4.9% of the full set was active somewhere.

SMILES	NF-kB expr up	STAT1 activator	STAT3 blocker	STAT1 inh	APP 5'UTR act	STAT3 act
C=CCOC(=O)C1=C[C@H](c2cn(C(C)=O)c3ccccc23)C[C@H](OCCCCO)O1	n	n	x	n	n	x
COc1ccc(Oc2nnc(C)c3ccccc23)cc1	3.5	130	n	n	n	n
Cc1cccc(NC(=O)c2cnc3n(c2=O)CCS3)c1	n	131.7	n	n	n	n
O=C(CSc1nc(-c2ccccc2)ns1)N1CCOCC1	n	142	n	n	n	n
COCCNC(=O)CCc1c(C)nc2nc(-c3cc(OC)cc(OC)c3)nn2c1C	n	n	n	n	n	n
COc1ccc(-n2nc(C(=O)NCC(=O)N3CCN(c4ccccn4)CC3)c3ccccc3c2=O)cc1	n	137	n	n	n	n
O=C(c1cccc(COc2ccc(Cl)cc2Cl)c1)N1CCN(c2ccccn2)CC1	n	n	n	n	173	n
Cc1nc(/C=C/c2ccccc2)[nH]c(=O)c1-c1ccccc1	n	129	n	n	n	n
c1ccc2c(c1)nnn1c3ccccc3nc21	5.28	146.4	48.3	n	147.0	n
Cc1ccc(NC(=O)COC(=O)CNC(=O)c2ccco2)cc1	n	n	n	n	n	n
CCOC(=O)Cc1csc(NC(=O)CSc2nc(N)c3c(C)c(C)sc3n2)n1	n	n	n	n	n	n
Brc1ccc(-c2nc(-c3ccncc3)no2)o1	n	n	n	n	n	n
CC(Sc1cnccn1)C(=O)O (configuration not stated)	n	n	n	n	n	n
Cc1cc(Sc2nc(N(C)C)nc(N(C)C)n2)nc(Cl)n1	n	n	n	n	n	n
Cc1ccsc1/C=N/Nc1nc2ccccc2s1	10.7	180.9	n	n	231.9	144.3
Cc1cc(-c2nnc(CCC(=O)N3CCN(Cc4cccc(F)c4)CC3)o2)c(C)o1	n	n	n	n	n	n
CN(CC(=O)OCC(=O)c1c(N)n(C)c(=O)n(C)c1=O)S(=O)(=O)c1ccc(Cl)cc1	n	n	n	n	n	n
N#Cc1c(NC(=O)c2cnccn2)sc2c1CCCC2	n	140	n	n	n	n
CCOC(=S)SCc1cn2cccc(C)c2n1	3.8	n	n	n	n	n
Cc1ccc(-n2c(C)cc(C(=O)CSc3nncs3)c2C)cc1	5.4	129	n	n	139	n
COc1ccc(NC(=O)Cn2c(=O)n(-c3ccc(CC(=O)NCc4ccco4)cc3)c(=O)c3ccccc32)cc1	n	n	n	n	n	n
CC(=O)c1c(C)[nH]c(C(=O)Nc2cc(C)cc(C)c2)c1C	n	n	n	n	n	n
COc1ccc2cc3c(N)c(C(=O)NCc4ccco4)sc3nc2c1	n	137	n	n	n	n
CCOC(=O)c1ccc(COc2ccc(C(C)C)cc2)o1	n	n	n	n	n	n
N#C/C(=C(/O)COC(=O)CSc1ccc2ccccc2c1)c1nc2ccccc2[nH]1	3.46	n	n	n	n	n
SMILES	NF-kB expr up	STAT1 activator	STAT3 blocker	STAT1 inh	APP 5'UTR act	STAT3 act
O=C(/C=C\c1ccccc1)Nc1nccs1	6.5	n	n	n	168	n
CN(c1nc(-c2ccc(Br)cc2)cs1)C1CCS(=O)(=O)C1 (configuration not stated)	n	130	n	n	n	n
Clc1ccc(-c2ccc(SCc3ccccn3)nn2)cc1	n	145	n	n	n	n
O=C1CC2c3ccccc3C1C1C(=O)N(CCO)C(=O)C21 (configuration not stated)	n	n	n	n	n	n
Cc1ccc(-c2nnc(-c3ccc4c(c3)OCO4)o2)cc1	n	129.9	n	n	n	n
CN(C(=O)c1cccnc1)c1nnc(-c2cnccn2)s1	n	n	n	n	n	n
CCN(CC)CCNC(=O)c1cccc(NC(=O)C(=O)c2ccccc2NC(C)=O)c1	n	n	n	n	n	n
O=C(Cn1cnc2sc(-c3ccccc3)cc2c1=O)N1CCOCC1	n	n	n	n	n	n
CCOC(=O)C1(Cc2ccc(OC)cc2)CCN(C(=O)c2ccoc2C)CC1	n	n	n	n	n	n
N/C(=N\OC(=O)c1ccccc1Cl)c1ccccc1	7.7	n	n	n	166	n
COc1ccc(-c2nn(-c3ccccc3)cc2CO)cc1OC	n	n	n	n	n	n
